Active and inactive are the calls of the source. No cut-off for these calls is given here.
What was measured:
Format in all cases: functional, cell-based
[1] = system: MCF7; experiment: Induction of CYP1A1 expression in human MCF7 cells after 24 hrs by 7-ethoxyresorufin-O-deethelase assay
Method in brief: (§1)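 EROD (7-ethoxyresorufin-O-deethylase) activity in MCF7 cells after 24 h exposure to 0.31, 0.625, 1.25, 2.5 µM flavone; 10 nM TCDD positive control, 0.1% DMSO negative control; three replicates. Read-out reflects mainly CYP1A1, with possible CYP1B1 contribution.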

[2] = system: MCF7; experiment: Induction of CYP1A1 expression in human MCF7 cells at 5 uM after 24 hrs by RT PCR
Method in brief: (§2)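 MCF7 cells treated 24 h (0, 1.25, 2.5, 5 µM; 10 nM TCDD reference); RT-PCR for CYP1A1, CYP1B1 and β-actin, primers per Döhr et al.; band intensities normalized to β-actin, semiquantitative; gels representative of three individual experiments.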

[3] = system: MCF7; experiment: Induction of CYP1B1 expression in human MCF7 cells at 5 uM after 24 hrs by RT PCR; method in brief: as §2
[4] = system: MCF7; experiment: Antiproliferative activity in human MCF7 cells after 96 hrs by MTT assay; conditions: MCF7, 96 h
[5] = system: MCF7; experiment: Antiproliferative activity in human MCF7 cells after 96 hrs by MTT assay in presence of acacetin
[6] = system: MCF7; experiment: Induction of CYP1B1 expression in human MCF7 cells after 24 hrs by 7-ethoxyresorufin-O-deethelase assay; method in brief: as §1
[7] = system: MCF7; experiment: Antiproliferative activity in human MCF7 cells at 1.5 uM after 96 hrs by MTT assay
[8] = system: MCF7; experiment: Induction of CYP1A1 expression in human MCF7 cells at 0.5 uM to 10 uM after 24 hrs by RT PCR and DNA electrophoresis
[9] = system: MCF7; experiment: Induction of CYP1A1 expression in human MCF7 cells at 2.5 uM after 24 hrs by RT PCR; method in brief: as §2
[10] = system: MCF7; experiment: Induction of CYP1B1 expression in human MCF7 cells at 1.25 uM after 24 hrs by RT PCR; method in brief: as §2
[11] = system: MCF7; experiment: Induction of CYP1B1 expression in human MCF7 cells at 10 nM after 24 hrs by 7-ethoxyresorufin-O-deethelase assay
Method in brief: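 MCF7 cells were exposed for 24 h to 0.31, 0.625, 1.25 or 2.5 µM flavone, with 10 nM TCDD as positive control and 0.1% DMSO as negative control. CYP1 activity was read by 7-ethoxyresorufin-O-deethylation (EROD), which is mainly CYP1A1-selective, though CYP1B1 may contribute. The time course used 2.5 µM. Three replicates.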

Question: With `COc1ccc(-c2cc(=O)c3c(O)c(OC)c(OC)cc3o2)cc1O` [EUPATORIN] as the molecule, how does the Activity [1] read?
Answer: The Activity was “Dose-dependent effect”.

Question: And the Activity [2]?
Answer: Its Activity is “Active”.

Question: What about the Activity [3] of the same molecule?
Answer: Its Activity is “Active”.

Question: What about the IC50 [4] of the same molecule?
Answer: Its IC50 is 7 µM.

Question: What about the Activity [5] of the same molecule?
Answer: The Activity was “inactive”.

Question: What about the Activity [6] of the same molecule?
Answer: Its Activity is “Dose-dependent effect”.

Question: `COc1ccc(-c2cc(=O)c3c(O)cc(O)cc3o2)cc1` was tested. Which Activity [7] did it give?
Answer: The Activity was “inactive”.

Question: Which Activity [8] does the source give for `O=c1c(O)c(-c2ccc(O)cc2)oc2cc(O)cc(O)c12` here?
Answer: Its Activity is “inactive”.

Question: For `COc1cc2oc(-c3ccc(O)c(O)c3)cc(=O)c2c(O)c1OC` [CIRSILIOL], which Activity [9] is on record?
Answer: Its Activity is “Active”.

Question: And the Activity [10]?
Answer: Its Activity is “Active”.

Question: And the Activity [2]?
Answer: Its Activity is “inactive”.

Question: And the Activity [3]?
Answer: The Activity was “Active”.

Question: And the IC25 [4]?
Answer: The IC25 was 0.5 µM.

Question: And the IC50 [4]?
Answer: Its IC50 is 8 µM.

Question: And the IC25 ([5]; MCF7, 96 h)?
Answer: Its IC25 is 5 µM.

Question: What about the IC50 ([5]; MCF7, 96 h) of the same molecule?
Answer: The IC50 was 15 µM.

Question: `O=c1c(O)c(-c2ccc(O)c(O)c2)oc2cc(O)cc(O)c12` was tested. Which Activity [8] did it give?
Answer: Its Activity is “Active”.

Question: `Clc1cc2c(cc1Cl)Oc1cc(Cl)c(Cl)cc1O2` was tested. Which Activity [11] did it give?
Answer: Its Activity is “Active”.

— ChEMBL document CHEMBL1153789, “The methoxylated flavones eupatorin and cirsiliol induce CYP1 enzyme expression in MCF7 cells” (J Nat Prod, 2009)
